Our source for the IC50, inhibition in vivo and inhibition values is ChEMBL document CHEMBL1255513, “Synthesis and biological evaluation of indomethacin analogs possessing a N-difluoromethyl-1,2-dihydropyrid-2-one ring system: a search for novel cyclooxygenase and lipoxygenase inhibitors” (Bioorg Med Chem Lett, 2010).

The source made the active and inactive calls. The calls are words filed in the database; no cut-off is given here.

Test [1] concerns the target T1, Prostaglandin G/H synthase 2 (Homo sapiens, UniProt P35354).
T1 sequence (P35354 whole entry): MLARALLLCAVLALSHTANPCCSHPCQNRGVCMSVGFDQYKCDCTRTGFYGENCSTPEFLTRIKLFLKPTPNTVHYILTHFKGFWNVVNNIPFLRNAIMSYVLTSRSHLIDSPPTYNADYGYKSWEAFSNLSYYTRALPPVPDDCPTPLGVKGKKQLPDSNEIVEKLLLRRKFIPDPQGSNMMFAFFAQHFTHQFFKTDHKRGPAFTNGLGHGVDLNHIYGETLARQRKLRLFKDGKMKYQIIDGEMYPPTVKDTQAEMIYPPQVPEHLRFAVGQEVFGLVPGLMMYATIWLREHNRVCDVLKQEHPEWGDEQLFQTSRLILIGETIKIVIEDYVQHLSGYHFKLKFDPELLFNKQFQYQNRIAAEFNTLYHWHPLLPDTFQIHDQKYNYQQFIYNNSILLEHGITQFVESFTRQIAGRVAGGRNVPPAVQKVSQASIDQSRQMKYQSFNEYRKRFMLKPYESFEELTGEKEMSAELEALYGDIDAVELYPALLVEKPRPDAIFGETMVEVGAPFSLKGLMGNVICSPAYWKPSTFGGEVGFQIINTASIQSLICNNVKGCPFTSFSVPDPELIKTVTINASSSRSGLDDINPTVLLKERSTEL
In words: Inhibition of human recombinant COX2 by enzyme immunoassay.

A short description of test [2]: Inhibition of potato 5-lipoxygenase by enzyme immunoassay. Also on record: species or system Solanum tuberosum.
Test [3] deals with T2, Prostaglandin G/H synthase 1 (Ovis aries, UniProt P05979).
T2 sequence (P05979 whole entry): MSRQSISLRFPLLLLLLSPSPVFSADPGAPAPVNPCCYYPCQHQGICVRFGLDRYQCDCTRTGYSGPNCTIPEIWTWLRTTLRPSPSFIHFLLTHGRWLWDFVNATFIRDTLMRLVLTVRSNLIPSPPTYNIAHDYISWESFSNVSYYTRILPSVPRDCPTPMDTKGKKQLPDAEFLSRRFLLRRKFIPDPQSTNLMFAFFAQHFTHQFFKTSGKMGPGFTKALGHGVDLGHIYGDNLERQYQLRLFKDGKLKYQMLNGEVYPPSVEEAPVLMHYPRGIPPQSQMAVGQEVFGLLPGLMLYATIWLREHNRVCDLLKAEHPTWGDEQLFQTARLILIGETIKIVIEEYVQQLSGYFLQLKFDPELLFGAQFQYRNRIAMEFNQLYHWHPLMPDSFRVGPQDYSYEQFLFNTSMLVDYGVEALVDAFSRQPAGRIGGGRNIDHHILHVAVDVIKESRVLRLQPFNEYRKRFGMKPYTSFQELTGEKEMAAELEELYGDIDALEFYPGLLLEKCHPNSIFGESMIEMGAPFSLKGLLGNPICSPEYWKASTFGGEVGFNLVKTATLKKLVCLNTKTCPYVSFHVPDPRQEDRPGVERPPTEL
In words: Inhibition of ovine COX1 by enzyme immunoassay. The gist of the method: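 COX inhibition was measured by enzyme immunoassay kit. IC50 is the mean of two determinations, with deviation from the mean below 10%.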

Test [4] relates to Rattus norvegicus. Description: Antiinflammatory activity in rat assessed as inhibition of carrageenan-induced rat paw edema at 100 mg/kg, po after 3 hrs. The class given is functional. The gist of the method: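 Carrageenan-induced rat paw edema; test compound given orally at 100 mg/kg. Result is % inhibition of inflammation at 3 h after dosing. Protocol was approved by the University of Alberta Health Sciences Animal Welfare Committee.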
For orientation: In the carrageenan paw model, swelling and tenderness develop within hours.

Test [5] concerns Rattus norvegicus. Description: Antiinflammatory activity in rat assessed as inhibition of carrageenan-induced rat paw edema at 4.2 mg/kg, po after 3 hrs. In kind it is functional. The method, boiled down: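 Carrageenan-induced foot paw edema in rats, with the agent given orally. Read-out is % inhibition of inflammation, measured 3 h after the oral dose. Animal work followed protocols approved by the University of Alberta Health Sciences Animal Welfare Committee.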

What is called IC50 is the concentration needed to halve the response being measured. Usually inhibition in vivo stands for the change of the read-out against control, counted positive when it falls. Consider `COc1ccc2c(c1)c(CC(=O)O)c(C)n2Cc1ccc(=O)n(C(F)F)c1`, for which the concentration for half-maximal inhibition (IC50) in test [1], in test [2] and in test [3] was more than 100 µM each time. For the same compound, in test [4], the inhibition in vivo at 100 mg/kg was found to be 16%.

In test [2], `CC(Cc1ccc(O)c(O)c1)C(C)Cc1ccc(O)c(O)c1` (centres undefined) [NORDIHYDROGUAIARETIC ACID] came in with a concentration for half-maximal inhibition (IC50) of 13 µM.

Consider `COc1ccc2c(c1)c(CC(=O)O)c(C)n2C(=O)c1ccn(C(F)F)c(=O)c1`, for which the IC50 in test [1], in test [2] and in test [3] was more than 100 µM in each case. The inhibition in vivo at 100 mg/kg in test [4] is 25.5%.

Regarding `COc1ccc2c(c1)c(CC(=O)O)c(C)n2C(=O)c1ccc(Cl)cc1` [INDOMETHACIN], the inhibition in vivo at 4.2 mg/kg in test [5] was determined as 50%.

With `COc1ccc2c(c1)c(CC(=O)O)c(C)n2Cc1ccn(C(F)F)c(=O)c1`, the results for the IC50 in test [1], in test [2] and in test [3] were 31 µM, more than 100 µM and more than 100 µM, respectively. The inhibition entry in test [4] is “inactive”.
